In ChEMBL document CHEMBL1641397, “Camphoratins A-J, potent cytotoxic and anti-inflammatory triterpenoids from the fruiting body of Taiwanofungus camphoratus” (J Nat Prod, 2010):

Legend:
KB [1] = experiment: Cytotoxicity against human KB cells after 3 days by sulforhodamine B assay; type: functional, cell-based
[2] = Cytotoxicity against human KBVIN cells after 3 days by sulforhodamine B assay; type: functional, cell-based
In short: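 KB and vincristine-selected KB-VIN grown in RPMI-1640 with 25 mM HEPES and 10% FBS at 37 °C. KB-VIN challenged with 0.5 μg/mL vincristine every two weeks, drug withdrawn at least one day before use. Seeded at 5000 cells/well, compounds at 20 down to 0.16 μM for 3 days. TCA fixation, SRB stain, absorbance at 562 nm. EC50 interpolated, average of at least two independent determinations.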

BV-2 [3] = experiment: Antiinflammatory activity in mouse BV2 cells assessed as inhibition of LPS-induced iNOS-dependent nitrite production after 24 hrs by Griess method; type: functional, cell-based
BV-2 [4] = experiment: Antiinflammatory activity in mouse BV2 cells assessed as inhibition of NOX-dependent ROS production up to 50 uM; type: functional, cell-based
[5] = Antiinflammatory activity in human PMNC cells assessed as inhibition of fMLP-induced NOX-dependent ROS production up to 50 uM; type: functional, cell-based
KB [6] = experiment: Cytotoxicity against human KB cells at 20 uM after 3 days by sulforhodamine B assay; type: functional, cell-based
In short: (§1)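 KB or KB-VIN cells (KB-VIN held under intermittent 0.5 μg/mL vincristine, withdrawn at least one day before use). Seeded at 5000 cells/well and exposed to compound at 20 μM for 3 days. Cells fixed with TCA, stained with SRB, absorbance read at 562 nm. Value is % inhibition of growth versus untreated cells.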

[7] = Cytotoxicity against human KBVIN cells at 20 uM after 3 days by sulforhodamine B assay; type: functional; settings: 72 h; in short: as §1
[8] = Homo sapiens, KB, 72 h, read-out: EC50
[9] = Homo sapiens, KBVIN, 72 h, read-out: EC50
[10] = Mus musculus, BV-2, 24 h, read-out: IC50
[11] = Mus musculus, BV-2, read-out: IC50
[12] = Homo sapiens, PMNC, read-out: IC50

Row | Compound | EC50 (KB [1]; [8]) [µM] | EC50 [2, 9] [µM] | IC50 (BV-2 [3]; [10]) [µM] | IC50 [5, 12] [µM] | EC50 ([2]; kbvin) | IC50 (BV-2 [4]; bv-2) | other results
1 | C=C(CC[C@@H](C)[C@H]1CC[C@H]2C3=C(C(=O)C[C@]12C)[C@@]1(C)CCC(=O)[C@@H](C)[C@@H]1CC3)C(C)C(=O)O (stereo not given in full) [ANTCIN A] | 4.9 | 10 | 4.1 | 29.2 | – | – | IC50 (BV-2 [4]; [11]): 45.9 µM
2 | C=C(CC[C@@H](C)[C@H]1CC[C@H]2C3=C(C(=O)C[C@]12C)[C@@]1(C)CC[C@@H](O)[C@](C)(O)[C@@H]1C[C@@H]3O)C(C)C(=O)O (stereo not given in full) [ANTCIN K] | – | – | – | 47.2 | Not Active | Not Active | EC50 (KB [1]; kb): Not Active; IC50 (BV-2 [3]; bv-2): Not Active
3 | C=C(CC[C@@H](C)[C@H]1CC[C@H]2C3=C(C(=O)[C@H](O)[C@]12C)[C@@]1(C)CC[C@@H](O)[C@@H](C)[C@@H]1C[C@@H]3O)C(C)C(=O)O (stereo not given in full) [CAMPHORATIN A] | – | – | – | – | Not Active | – | EC50 (KB [6]; kb): Not Active
4 | C=C(CC[C@@H](C)[C@H]1CC[C@H]2C3=C(C(=O)C[C@]12C)[C@@]1(C)CC[C@@H](O)[C@@H](C)[C@@H]1C[C@@H]3O)C(C)C(=O)O (stereo not given in full) [CAMPHORATIN B] | – | – | 15.7 | 32.1 | Not Active | Not Active | –
5 | C=C(CC[C@@H](C)[C@H]1CC[C@H]2C3=C(C(=O)C[C@]12C)[C@@]1(C)CC[C@@H](O)[C@](C)(O)[C@@H]1CC3=O)C(C)C(=O)O (stereo not given in full) [CAMPHORATIN C] | 0.3 | 2.3 | – | – | – | – | –
6 | C=C(CC[C@@H](C)[C@H]1CC[C@H]2C3=C(C(=O)C[C@]12C)[C@@]1(C)CCC(=O)[C@@H](C)[C@@H]1C[C@@H]3O)C(C)C(=O)O (stereo not given in full) [CAMPHORATIN D] | – | – | 4.2 | 22.6 | Not Active | Not Active | EC50 (KB [1]; kb): Not Active
7 | C=C(CC[C@@H](C)[C@H]1CC[C@H]2C3=C(C(=O)C[C@]12C)[C@@]1(C)CC[C@@H](O)[C@@H](C)[C@@H]1CC3=O)C(C)C(=O)OC (stereo not given in full) [CAMPHORATIN E] | 0.45 | 2.7 | – | – | – | – | –
8 | C=C(CC[C@@H](C)[C@H]1CC[C@H]2C3=C(C(=O)C[C@]12C)[C@@]1(C)CCC(=O)[C@@H](C)[C@@H]1C[C@@H]3O)C(C)C(=O)OC (stereo not given in full) [CAMPHORATIN F] | 2 | 2.9 | 2.5 | 11.2 | – | Not Active | –
9 | C=C(CC[C@@H](C)[C@H]1CC[C@H]2C3=C(C(=O)C[C@]12C)[C@@]1(C)CCC(=O)[C@@H](C)[C@@H]1C[C@H]3O)C(C)C(=O)O (stereo not given in full) [CAMPHORATIN G] | 15 | 17.5 | – | – | – | – | –
10 | C=C(CC[C@@H](C)[C@H]1CC[C@H]2C3=C(C(=O)C[C@]12C)[C@@]1(C)CCC(=O)[C@@H](C)[C@@H]1CC3)C(C)C [CAMPHORATIN H] | – | – | – | – | Not Active | – | EC50 (KB [1]; kb): Not Active
11 | C[C@H](/C=C/[C@H](C)[C@H](C)CO)[C@H]1CC[C@H]2C3=CC[C@H]4CC(=O)CC[C@]4(C)[C@H]3CC[C@]12C [CAMPHORATIN I] | – | – | 12.7 | 17.5 | Not Active | Not Active | EC50 (KB [1]; kb): Not Active
12 | C=C(CC[C@@H](C)[C@H]1CC[C@@H]2C3=C(C(=O)C[C@@]21C)[C@@]1(C)CCC(=O)[C@@H](C)[C@@H]1CC3)C(C)C(=O)OC (stereo not given in full) [CAMPHORATIN J] | – | – | 1.6 | 15.8 | Not Active | Not Active | EC50 (KB [1]; kb): Not Active
13 | c1ccc2c(c1)[I+]c1ccccc1-2 [DIPHENYLENEIODONIUM] | – | – | – | – | – | – | IC50 (BV-2 [4]; [11]): 0.4 µM
14 | CC(C)[C@@H](C)/C=C/[C@@H](C)[C@H]1CC[C@@H]2[C@]1(C)CC[C@H]1[C@]23C=C[C@]2(C[C@@H](O)CC[C@]12C)OO3 [ERGOSTEROL PEROXIDE] | – | – | 6.3 | 20.3 | – | Not Active | –
15 | CC(C)[C@@H](C)/C=C/[C@@H](C)[C@H]1CC[C@H]2C3=CC=C4C[C@@H](O)CC[C@]4(C)[C@H]3CC[C@]12C [ERGOSTEROL] | – | – | 30.6 | 27.9 | – | Not Active | –
16 | COc1cc([C@@H]2c3cc4c(cc3[C@@H](O[C@@H]3O[C@@H]5CO[C@@H](C)O[C@H]5[C@H](O)[C@H]3O)[C@H]3COC(=O)[C@H]23)OCO4)cc(OC)c1O [ETOPOSIDE] | 4.5 | > 36 | – | – | – | – | –
17 | C=C(CC[C@@H](C)[C@H]1CC[C@H]2C3=C(C[C@H](O)[C@]12C)[C@@]1(C)CC[C@@H](O)[C@@H](C)[C@@H]1CC3=O)C(C)C(=O)OC (stereo not given in full) [METHYL ANTCINATE H] | – | – | 2.5 | 18.1 | Not Active | – | EC50 (KB [1]; kb): Not Active; IC50 (BV-2 [4]; [11]): 16 µM
18 | C=C(CC[C@@H](C)[C@H]1CC[C@H]2C3=C(C(=O)C[C@]12C)[C@@]1(C)CCC(=O)[C@@H](C)[C@@H]1CC3=O)C(C)C(=O)OC (stereo not given in full) [ZHANKUIC ACID A METHYL ESTER] | > 20 | > 20 | 0.6 | 8.4 | – | Not Active | inhibition at 20 µM [7]: 25%; inhibition at 20 µM (KB [6]; Homo sapiens, KB, 72 h): 21%
19 | C=C(CC[C@@H](C)[C@H]1CC[C@H]2C3=C(C(=O)C[C@]12C)[C@@]1(C)CCC(=O)[C@@H](C)[C@@H]1CC3=O)C(C)C(=O)O (stereo not given in full) [ZHANKUIC ACID A] | 3 | 6.2 | 3.6 | 22.1 | – | Not Active | –
20 | C=C(CC[C@@H](C)[C@H]1CC[C@H]2C3=C(C(=O)C[C@]12C)[C@@]1(C)CC[C@@H](O)[C@@H](C)[C@@H]1CC3=O)C(C)C(=O)O (stereo not given in full) [ZHANKUIC ACID B] | 7.3 | 8.5 | 9.6 | – | – | Not Active | IC50 ([5]; pmnc): Not Active
21 | C=C(CC[C@@H](C)[C@H]1CC[C@H]2C3=C(C(=O)[C@H](O)[C@]12C)[C@@]1(C)CC[C@@H](O)[C@@H](C)[C@@H]1CC3=O)C(C)C(=O)O (stereo not given in full) [ZHANKUIC ACID C] | 15.5 | 6.4 | 16.2 | – | – | – | IC50 (BV-2 [4]; [11]): 40.3 µM; IC50 ([5]; pmnc): Not Active
